Data on 21 compounds can be found in ChEMBL document CHEMBL1144410, “Synthesis of 3-arylpiperazinylalkylpyrrolo[3,2-d]pyrimidine-2,4-dione derivatives as novel, potent, and selective alpha1-adrenoceptor ligands” (J Med Chem, 2005).

The target of assay [1] is Serotonin 1a (5-HT1a) receptor/Adrenergic receptor alpha-1 (Rattus norvegicus) (UniProt P15823+P23944+P43140+P19327). In words: Relative binding affinity for 5-hydroxytryptamine 1A and Alpha-1 adrenergic receptors. It counts as protein assay.
Assay [2] concerns the target T1, 5-hydroxytryptamine receptor 1A (Rattus norvegicus, UniProt P19327).
T1 sequence (P19327 whole entry): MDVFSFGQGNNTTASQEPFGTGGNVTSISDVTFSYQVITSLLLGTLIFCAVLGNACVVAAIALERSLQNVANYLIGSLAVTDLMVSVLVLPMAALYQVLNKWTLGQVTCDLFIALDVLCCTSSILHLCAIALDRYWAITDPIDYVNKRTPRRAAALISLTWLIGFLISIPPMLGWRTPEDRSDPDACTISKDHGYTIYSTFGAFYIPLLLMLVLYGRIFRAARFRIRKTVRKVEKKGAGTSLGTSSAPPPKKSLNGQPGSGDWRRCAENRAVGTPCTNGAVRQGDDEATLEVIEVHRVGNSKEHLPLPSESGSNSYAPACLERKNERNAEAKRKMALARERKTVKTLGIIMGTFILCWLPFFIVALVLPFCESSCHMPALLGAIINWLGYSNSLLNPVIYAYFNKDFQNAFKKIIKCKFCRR
As to the kind of experiment: Inhibition of [3H]8-OH-DPAT binding to 5-hydroxytryptamine 1A receptor from rat hippocampus. It counts as tissue-based. A digest of the protocol: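 Membranes: tissue homogenized in ice-cold 50 mM Tris-HCl pH 7.4, spun 50000g, preincubated 37 °C 10 min, washed. Incubation buffer 50 mM Tris-HCl pH 7.7, 10 µM pargyline, 4 mM CaCl2. [3H]8-OH-DPAT 1 nM final, 30 min, 25 °C; nonspecific with 10 µM 5-HT. Stopped by GF/B filtration, scintillation counting. IC50 from dose-inhibition curves, converted to Ki; mean ± SD of three experiments.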

The target of assay [3] is T2, Adrenergic receptor alpha-1 (Rattus norvegicus, UniProt P15823+P23944+P43140).
T2 sequence (P15823 whole entry): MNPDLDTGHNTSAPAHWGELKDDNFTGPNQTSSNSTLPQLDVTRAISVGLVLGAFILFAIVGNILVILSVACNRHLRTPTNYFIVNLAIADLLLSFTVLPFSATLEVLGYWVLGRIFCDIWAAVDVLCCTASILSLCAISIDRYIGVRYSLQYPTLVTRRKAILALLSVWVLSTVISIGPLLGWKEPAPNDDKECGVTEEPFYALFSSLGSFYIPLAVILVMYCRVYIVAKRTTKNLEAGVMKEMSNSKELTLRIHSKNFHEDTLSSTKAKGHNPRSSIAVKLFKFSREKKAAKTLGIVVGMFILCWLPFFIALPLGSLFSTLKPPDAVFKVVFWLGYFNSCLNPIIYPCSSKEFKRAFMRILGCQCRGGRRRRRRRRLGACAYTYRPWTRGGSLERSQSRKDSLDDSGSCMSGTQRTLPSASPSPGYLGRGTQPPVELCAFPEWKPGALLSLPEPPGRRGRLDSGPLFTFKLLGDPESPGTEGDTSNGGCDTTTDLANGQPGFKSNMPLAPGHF
T2 sequence (P23944 whole entry): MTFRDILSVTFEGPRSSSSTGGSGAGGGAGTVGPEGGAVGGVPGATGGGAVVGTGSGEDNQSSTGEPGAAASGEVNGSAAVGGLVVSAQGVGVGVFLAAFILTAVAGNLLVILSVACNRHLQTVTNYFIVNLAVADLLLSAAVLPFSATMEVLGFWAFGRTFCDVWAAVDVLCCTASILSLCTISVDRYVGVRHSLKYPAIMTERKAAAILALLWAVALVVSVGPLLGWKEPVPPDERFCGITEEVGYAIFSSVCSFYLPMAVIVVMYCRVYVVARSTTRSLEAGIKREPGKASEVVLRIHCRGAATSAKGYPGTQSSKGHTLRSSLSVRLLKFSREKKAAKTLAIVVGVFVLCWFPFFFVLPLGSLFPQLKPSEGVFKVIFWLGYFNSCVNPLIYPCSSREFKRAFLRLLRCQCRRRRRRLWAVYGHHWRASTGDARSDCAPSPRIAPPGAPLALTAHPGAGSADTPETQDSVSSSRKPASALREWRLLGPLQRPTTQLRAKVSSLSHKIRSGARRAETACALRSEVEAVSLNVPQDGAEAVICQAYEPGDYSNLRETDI
T2 sequence (P43140 whole entry): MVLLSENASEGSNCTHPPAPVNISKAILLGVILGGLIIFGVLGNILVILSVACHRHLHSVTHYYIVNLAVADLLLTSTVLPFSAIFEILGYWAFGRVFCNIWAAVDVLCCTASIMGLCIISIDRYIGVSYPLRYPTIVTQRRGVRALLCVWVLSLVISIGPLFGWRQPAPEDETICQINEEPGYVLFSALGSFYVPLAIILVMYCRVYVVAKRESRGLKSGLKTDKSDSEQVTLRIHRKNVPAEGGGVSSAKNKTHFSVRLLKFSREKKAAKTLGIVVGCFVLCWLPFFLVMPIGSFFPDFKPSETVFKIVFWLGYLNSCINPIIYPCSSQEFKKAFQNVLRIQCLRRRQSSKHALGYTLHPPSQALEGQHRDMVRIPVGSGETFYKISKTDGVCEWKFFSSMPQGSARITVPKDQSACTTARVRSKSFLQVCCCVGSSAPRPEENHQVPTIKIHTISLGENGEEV
In words: Inhibition of [3H]prazosin binding to Alpha-1 adrenergic receptor from rat cortex. A digest of the protocol: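 Prepared membranes resuspended in 50 mM Tris-HCl pH 7.7 with 10 µM pargyline and 0.1% ascorbic acid. [3H]prazosin 0.2 nM final, 30 min, 25 °C; nonspecific binding with 3 µM phentolamine. Bound ligand collected on GF/B filters, counted by liquid scintillation. Ki derived from IC50 of dose-inhibition curves; mean ± SD of three separate experiments.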

The target in the next assay is D(1A) dopamine receptor (Rattus norvegicus, UniProt P18901). As to the kind of experiment: Inhibition of [3H]SCH-23390 binding to Dopamine receptor D1 from rat striatum. A digest of the protocol:
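Ligand was [3H]SCH23390 at 0.4 nM final, 15 min, 25 °C; nonspecific binding defined with 10 µM (-)-cis-flupentixol. Filtration on GF/B, liquid scintillation counting. IC50 fitted, Ki derived; mean ± SD, n=3.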

Assay [4] is filed under the species Rattus norvegicus. As to the kind of experiment: Relative binding affinity for Dopamine D2 and Alpha-1 adrenergic receptors.
The species entered for assay [5] is Rattus norvegicus. As to the kind of experiment: Relative binding affinity for Dopamine D1 and Alpha-1 adrenergic receptors.
Another assay deals with D(2) dopamine receptor (Rattus norvegicus, UniProt P61169). In words: Inhibition of [3H]spiperone binding to Dopamine receptor D2 from rat striatum. The procedure, abridged: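 Membrane incubation in 50 mM Tris-HCl pH 7.1 with 10 µM pargyline, 120 mM NaCl, 5 mM KCl, 2 mM CaCl2, 1 mM MgCl2 and 0.1% ascorbic acid. [3H]spiperone 0.2 nM final, 15 min at 37 °C; 100 µM (-)-sulpiride for nonspecific binding. Vacuum filtration through GF/B, scintillation counting; Ki from IC50 of dose-inhibition curves, mean ± SD of three runs.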

For orientation: Ki means the dissociation constant of the complex between target and ligand, obtained from inhibition or displacement. Read a low Ki as a stronger hold on the target.

The structures appear in SMILES notation.

Sequence of D(1A) dopamine receptor (P18901 whole entry): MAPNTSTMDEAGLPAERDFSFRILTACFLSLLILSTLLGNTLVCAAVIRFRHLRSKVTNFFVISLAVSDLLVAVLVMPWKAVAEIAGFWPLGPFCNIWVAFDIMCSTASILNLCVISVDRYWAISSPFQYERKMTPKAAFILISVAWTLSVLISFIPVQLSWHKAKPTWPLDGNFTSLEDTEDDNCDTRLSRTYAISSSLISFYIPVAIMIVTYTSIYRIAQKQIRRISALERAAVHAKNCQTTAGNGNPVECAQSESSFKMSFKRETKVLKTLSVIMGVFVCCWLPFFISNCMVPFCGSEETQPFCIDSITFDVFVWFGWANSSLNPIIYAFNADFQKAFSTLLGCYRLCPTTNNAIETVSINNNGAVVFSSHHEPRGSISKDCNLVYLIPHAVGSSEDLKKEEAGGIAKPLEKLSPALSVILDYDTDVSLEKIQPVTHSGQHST
Sequence of D(2) dopamine receptor (P61169 whole entry): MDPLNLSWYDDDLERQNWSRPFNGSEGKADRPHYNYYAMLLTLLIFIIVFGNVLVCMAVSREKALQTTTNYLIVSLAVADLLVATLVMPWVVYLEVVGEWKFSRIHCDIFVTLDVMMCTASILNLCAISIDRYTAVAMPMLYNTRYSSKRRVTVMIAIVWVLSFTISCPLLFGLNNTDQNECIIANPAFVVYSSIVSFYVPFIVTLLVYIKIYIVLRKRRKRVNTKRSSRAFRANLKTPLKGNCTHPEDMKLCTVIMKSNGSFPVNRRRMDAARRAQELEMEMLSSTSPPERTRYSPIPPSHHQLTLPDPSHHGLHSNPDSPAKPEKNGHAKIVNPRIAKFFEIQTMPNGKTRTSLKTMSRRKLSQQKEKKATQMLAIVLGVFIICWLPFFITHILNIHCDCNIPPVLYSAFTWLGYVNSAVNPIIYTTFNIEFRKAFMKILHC

For the compound `Cc1ccc(-c2cc3[nH]c(=O)n(CCCN4CCN(c5ccccc5Cl)CC4)c(=O)c3[nH]2)cc1`, the Ratio in assay [1] was over 90. Also, the Ki in assay [2] was over 10000 nM; in assay [3] it was 110.1 nM.

Consider `O=c1[nH]c2cc[nH]c2c(=O)n1CCCN1CCN(c2ccccc2Cl)CC1`, for which, in assay [1], the Ratio was 6.3. For the same compound, the inhibitory constant (Ki) came to 376 nM in assay [2] and 59.78 nM in assay [3].

As to `COc1ccccc1N1CCN(CCCn2c(=O)[nH]c3cc(-c4ccc(C)cc4)[nH]c3c2=O)CC1`, in assay [1], the Ratio came to 1.73. In addition, the Ki in assay [2] was determined as 83 nM; in assay [3], 47.88 nM.

As to `COc1ccccc1N1CCN(CCn2c(=O)[nH]c3cc[nH]c3c2=O)CC1`, the Ratio in assay [1] was 282. Further, the results for the Ki in assay [2] and in assay [3] were 651 nM and 2.31 nM, respectively.

With `COc1ccccc1N1CCN(CCn2c(=O)[nH]c3c([nH]c4ccccc43)c2=O)CC1`, the Ratio in assay [1] came out at 238.

On to `COc1ccc(-c2cc3[nH]c(=O)n(CCN4CCN(c5ccccc5Cl)CC4)c(=O)c3[nH]2)cc1`, for which the Ratio in assay [1] is over 2500; in the assay filed under Rattus norvegicus [4] it was 0.65; in the assay listed under Rattus norvegicus [5], over 2500. Moreover, the Ki was over 10000 nM at D(1A) dopamine receptor, over 10000 nM in assay [2], 3.4 nM in assay [3] and 2.23 nM at D(2) dopamine receptor.

Consider `COc1ccccc1N1CCN(CCn2c(=O)[nH]c3cc(-c4cccc(Cl)c4)[nH]c3c2=O)CC1`, for which, in assay [1], the Ratio was found to be 0.87. Further, the inhibition constant Ki worked out at 16.9 nM in assay [2] and 19.32 nM in assay [3].

In the case of `COc1ccc(N2CCN(CCn3c(=O)[nH]c4cc(-c5ccccc5)[nH]c4c3=O)CC2)cc1`, the Ki in assay [2] and in assay [3] was over 10000 nM each time.

As for `COc1ccccc1N1CCN(CCn2c(=O)[nH]c3cc(-c4ccccc4Cl)[nH]c3c2=O)CC1`, the Ratio in assay [1] is 21. The Ki in assay [2] turned out to be 16.1 nM; in assay [3] it was 0.76 nM.

Take `O=c1[nH]c2cc(-c3ccccc3)[nH]c2c(=O)n1CCCN1CCN(c2ccccc2Cl)CC1`: the Ratio in assay [1] stood at 2.1. Further, the inhibition constant (Ki) was determined as 130 nM in assay [2] and 62.37 nM in assay [3].

For the compound `COc1ccccc1N1CCN(CCn2c(=O)[nH]c3cc(-c4ccc(Cl)cc4)[nH]c3c2=O)CC1`, the Ratio in assay [1] was over 1000; in the assay listed under Rattus norvegicus [4], 0.47; in the assay listed under Rattus norvegicus [5], over 1000. In addition, the inhibition constant Ki was over 10000 nM on D(1A) dopamine receptor, over 10000 nM in assay [2], 7.68 nM in assay [3] and 3.64 nM on D(2) dopamine receptor.

Turning to `O=c1[nH]c2c([nH]c3ccccc32)c(=O)n1CCN1CCN(c2ccccc2Cl)CC1`, the Ratio in assay [1] is over 15000. Also, the inhibition constant Ki in assay [2] was over 10000 nM; in assay [3], 0.53 nM.

Turning to `O=c1[nH]c2cc(-c3ccc(Cl)cc3)[nH]c2c(=O)n1CCN1CCN(c2ccccc2Cl)CC1`, the Ratio (in assay [1]; in the assay listed under Rattus norvegicus [4]; in the assay filed under Rattus norvegicus [5]) was over 800 each time. Also, the inhibitory constant (Ki) at D(1A) dopamine receptor is over 10000 nM; in assay [2], over 10000 nM; in assay [3] it was 11.7 nM; on D(2) dopamine receptor, over 10000 nM.

With `O=c1[nH]c2cc(-c3ccccc3Cl)[nH]c2c(=O)n1CCN1CCN(c2ccccc2Cl)CC1`, the Ratio was over 20000 in assay [1], 60 in the assay listed under Rattus norvegicus [4] and over 20000 in the assay listed under Rattus norvegicus [5]. For the same compound, the Ki is over 10000 nM at D(1A) dopamine receptor, over 10000 nM in assay [2], 0.46 nM in assay [3] and 27.8 nM at D(2) dopamine receptor.

Take `COc1ccccc1N1CCN(CCn2c(=O)[nH]c3cc(-c4ccccc4)[nH]c3c2=O)CC1`: the Ratio in assay [1] turned out to be 46. Besides, the inhibition constant (Ki) in assay [2] came to 24 nM; in assay [3], 0.52 nM.

Take `COc1ccccc1N1CCN(CCn2c(=O)[nH]c3cc(-c4ccc(C)cc4)[nH]c3c2=O)CC1`: the Ratio is over 4500 in assay [1], 9.7 in the assay filed under Rattus norvegicus [4] and over 4500 in the assay listed under Rattus norvegicus [5]. For the same compound, the Ki on D(1A) dopamine receptor is over 10000 nM; in assay [2], over 10000 nM; in assay [3], 2.05 nM; on D(2) dopamine receptor, 19.9 nM.

As to `O=c1[nH]c2cc[nH]c2c(=O)n1CCN1CCN(c2ccccc2Cl)CC1`, the Ratio in assay [1] is 594; in the assay filed under Rattus norvegicus [4], 343; in the assay filed under Rattus norvegicus [5], over 10000. Also, the Ki at D(1A) dopamine receptor is over 10000 nM; in assay [2], 559 nM; in assay [3] it was 0.94 nM; at D(2) dopamine receptor, 322 nM.

For the compound `O=c1[nH]c2cc(-c3ccccc3)[nH]c2c(=O)n1CCN1CCN(c2ccccc2Cl)CC1`, the Ratio in assay [1] was 32. Besides, the Ki worked out at 35 nM in assay [2] and 1.08 nM in assay [3].

In the case of `COc1ccccc1N1CCN(CCCn2c(=O)[nH]c3cc[nH]c3c2=O)CC1`, the Ratio in assay [1] worked out at 6.9. The inhibition constant Ki in assay [2] came to 193 nM; in assay [3], 28.01 nM.

In the case of `Cc1ccc(-c2cc3[nH]c(=O)n(CCN4CCN(c5ccccc5Cl)CC4)c(=O)c3[nH]2)cc1`, the Ratio (in assay [1]; in the assay listed under Rattus norvegicus [4]; in the assay listed under Rattus norvegicus [5]) was over 500 throughout. The inhibition constant Ki at D(1A) dopamine receptor was over 10000 nM; in assay [2] it was over 10000 nM; in assay [3], 17.26 nM; at D(2) dopamine receptor, over 10000 nM.

As to `COc1ccccc1N1CCN(CCCn2c(=O)[nH]c3cc(-c4ccccc4)[nH]c3c2=O)CC1`, the Ratio in assay [1] was determined as 18. The inhibitory constant (Ki) in assay [2] is 22.4 nM; in assay [3] it was 1.23 nM.
